As a reminder, the Cmax is the highest concentration seen after dosing.

Some results are limits rather than exact numbers.

The test system of data set [1] is Plasma. As to the kind of experiment: AUC (infinity) in Sprague-Dawley rat plasma assessed as FDUR formation at 23.62 mg/kg administered through oral gavage measured up to 24 hrs by HPLC-MS/MS analysis. The class given is ADME, organism-based. The settings on record: in vivo. Set-up: dose 23.62 mg/kg, time infinity, route oral. An outline of the steps: (§1)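 Male Sprague-Dawley rats (220 ± 20 g), single gavage of 0.096 mmol/kg. FDUR was dosed in H2O; the prodrugs were dosed in 20% hydroxypropyl-β-cyclodextrin. n = 3 per time point, sampled at 0.25–24 h. Plasma (EDTA-K2, cardiac puncture) and freeze-clamped liver were homogenized in 20 mM EDTA-K2/70% MeOH. Analytes measured by HPLC-MS/MS in ESI negative mode.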

Data set [2] deals with Plasma. Description: AUC (infinity) in Sprague-Dawley rat plasma assessed as 5-FU formation at 23.62 mg/kg administered through oral gavage measured up to 24 hrs by HPLC-MS/MS analysis. The class given is ADME, organism-based. Also noted: dose 23.62 mg/kg, route oral, time infinity. To be noted: in vivo. The method in brief: as §1
Data set [3] relates to Liver. Description: Cmax in Sprague-Dawley rat liver assessed as 5-FU formation at 23.62 mg/kg administered through oral gavage measured up to 24 hrs by HPLC-MS/MS analysis. The data set is classed as ADME, organism-based. Set-up: dose 23.62 mg/kg, route oral. To be noted: in vivo. An outline of the steps:
as §1

Data set [4] is described as follows: Ratio of FdUMP AUC (infinity) in Sprague-Dawley rat liver to FDUR AUC (infinity) in Sprague-Dawley rat plasma at 23.62 mg/kg administered through oral gavage. The data set is classed as ADME, organism-based. To be noted: in vivo.
The test system of data set [5] is Liver. As to the kind of experiment: AUC (infinity) in Sprague-Dawley rat liver assessed as FdUMP formation at 23.62 mg/kg administered through oral gavage measured up to 24 hrs by HPLC-MS/MS analysis. The class given is ADME, organism-based. Also noted: dose 23.62 mg/kg, time infinity, route oral. To be noted: in vivo. The method in brief:
as §1

For data set [6], the system named is Liver. Description: Cmax in Sprague-Dawley rat liver assessed as FdUMP formation at 23.62 mg/kg administered through oral gavage measured up to 24 hrs by HPLC-MS/MS analysis. The data set is classed as ADME, organism-based. Set-up: dose 23.62 mg/kg, route oral. To be noted: in vivo. An outline of the steps: as §1
In data set [7] the test system is Plasma. As to the kind of experiment: Cmax in Sprague-Dawley rat plasma assessed as 5-FU formation at 23.62 mg/kg administered through oral gavage measured up to 24 hrs by HPLC-MS/MS analysis. The class given is ADME, organism-based. Set-up: dose 23.62 mg/kg, route oral. The settings on record: in vivo. An outline of the steps: as §1
The subject of data set [8] is Liver. Description: AUC (infinity) in Sprague-Dawley rat liver assessed as 5-FU formation at 23.62 mg/kg administered through oral gavage measured up to 24 hrs by HPLC-MS/MS analysis. The class given is ADME, organism-based. Set-up: dose 23.62 mg/kg, time infinity, route oral. The settings on record: in vivo. An outline of the steps: as §1
Data set [9] relates to Plasma. As to the kind of experiment: Cmax in Sprague-Dawley rat plasma assessed as FDUR formation at 23.62 mg/kg administered through oral gavage measured up to 24 hrs by HPLC-MS/MS analysis. The class given is ADME, organism-based. Also noted: dose 23.62 mg/kg, route oral. The settings on record: in vivo. An outline of the steps: as §1
Data set [10] concerns Liver. As to the kind of experiment: Drug uptake in Sprague-Dawley rat liver treated with (S)-Isopropyl 2-(((R)-(((2R,3S,5R)-5-(5-fluoro-2,4-dioxo-3,4-dihydropyrimidin-1(2H)-yl)-3-hydroxytetrahydrofuran-2-yl)methoxy)((2-methylbenzyl)oxy)phosphoryl)amino)propanoate. The settings on record: in vivo. The data set is classed as ADME, tissue-based.
The test system of data set [11] is Plasma. Description: Drug uptake in Sprague-Dawley rat plasma treated with (S)-Isopropyl 2-(((R)-(((2R,3S,5R)-5-(5-fluoro-2,4-dioxo-3,4-dihydropyrimidin-1(2H)-yl)-3-hydroxytetrahydrofuran-2-yl)methoxy)((2-methylbenzyl)oxy)phosphoryl)amino)propanoate. The class given is ADME, cell-free.
The subject of data set [12] is Liver. Description: Drug uptake in Sprague-Dawley rat liver S9 fraction treated with (S)-Isopropyl 2-(((R)-(((2R,3S,5R)-5-(5-fluoro-2,4-dioxo-3,4-dihydropyrimidin-1(2H)-yl)-3-hydroxytetrahydrofuran-2-yl)methoxy)((2-methylbenzyl)oxy)phosphoryl)amino)propanoate at 20 ug/mL after 20 mins by HPLC-MS/MS analysis in absence of NADPH. The class given is ADME. To be noted: s9, 20 min. The method in brief:
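Rat liver S9 (10 mg/mL) incubated with compound at 20 μg/mL. Parent, intermediate A and FdUMP followed over time by HPLC-MS/MS. Negative control run without NADPH.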

For the compound `O=c1[nH]c(=O)n([C@H]2C[C@H](O)[C@@H](CO)O2)cc1F` [FLOXURIDINE], the AUC with Plasma [1] is 308 ng·h/mL; in the data set on Plasma [2], 209 ng·h/mL; in the data set on Liver [5] it was < 34 ng·h/g; in the data set on Liver [8] it was 232 ng·h/g. The Cmax was 60 ng/g with Liver [3], 9 ng/g in the data set on Liver [6], 169 ng/mL in the data set with Plasma [7] and 180 ng/mL in the data set on Plasma [9]. In addition, the “Ratio AUC” value in [4] was < 0.11.

Consider `Cc1ccccc1C(=O)NCC(=O)O`, for which the Drug uptake result with Liver [10] and with Plasma [11] was “metabolite_detected” each time.

Consider `Cc1ccccc1C(=O)O` [TOLUIC ACID], for which the Drug metabolism result in the data set with Liver [12] was “metabolite_detected”.

The values above are taken from ChEMBL document CHEMBL3813647, “Discovery of an Orally Active and Liver-Targeted Prodrug of 5-Fluoro-2'-Deoxyuridine for the Treatment of Hepatocellular Carcinoma” (J Med Chem, 2016).
